Measurements: publication PMC3344817 (ChemMedChem, 2011)

Assays:
Molt 4/C8 T-lymphocytes = assay: Cytotoxicity; format: cell-based, human; conditions: for IC50: Homo sapiens, Molt4/C8, 72 h, read-out: IC50, Molt 4/C8 cells; for RP (relative potency), Molt 4/C8 cells: IC50 of 2 divided by IC50 of the compound
CEM T-lymphocytes = assay: Cytotoxicity; format: cell-based, human; conditions: IC50 of 2 divided by IC50 of the compound
L1210 cells = assay: Cytotoxicity; format: cell-based, murine; conditions: for RP (relative potency), L1210 cells: IC50 of 2 divided by IC50 of the compound; for IC50: Mus musculus, L1210, 48 h, read-out: IC50, L1210 cells
CEM = assay: CC50 by flow cytometry with propidium iodide, CEM; format: cell-based, human; conditions: CC50 toward NIH-3T3 fibroblasts / CC50 toward CEM
Summary of the method: (§1)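 Non-adherent lymphoma/leukaemia cells in RPMI were given a range of test compound concentrations (DMSO solution) for 22 h at 37°C. Plasma membrane disruption was scored by flow cytometry with propidium iodide to derive CC50, and values are the mean of three independent experiments. SI = CC50 toward NIH-3T3 fibroblasts ÷ CC50 toward the given non-adherent line.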

EL-4 = assay: CC50 by flow cytometry with propidium iodide, EL-4; format: cell-based, murine
Summary of the method: as §1

JURKAT = assay: CC50 by flow cytometry with propidium iodide, JURKAT; format: cell-based, human
Summary of the method: as §1

Nalm6 = assay: CC50 by flow cytometry with propidium iodide, Nalm6; format: cell-based, human
Summary of the method: as §1

Sup-T1 = assay: CC50 by flow cytometry with propidium iodide, Sup-T1; format: cell-based, human
Summary of the method: as §1

[1] = CC50 by flow cytometry with propidium iodide, NIH-3T3 fibroblasts; format: cell-based, murine; conditions: mouse, NIH-3T3 fibroblasts (non-malignant)
Summary of the method: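 Adherent NIH-3T3 fibroblasts in DMEM received a range of test compound concentrations (DMSO solution) for 22 h at 37°C. CC50 was obtained by flow cytometry with propidium iodide, scoring plasma membrane disruption. Values are the mean of three independent experiments.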

[2] = tested on: JURKAT, Nalm-6, SUP-T1, or CEM cells; assay: Flow cytometry analysis of apoptosis and necrosis; format: cell-based, human; conditions: after 20 h; relative to the percentage at 8 h; four non-adherent cell lines
Summary of the method: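 Test compound was incubated with JURKAT, Nalm-6, SUP-T1 or CEM cells in RPMI. After 8 and 20 h, cells were stained with Annexin-V-FITC plus propidium iodide. Flow cytometry gave the percentages of apoptotic, necrotic and viable cells.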

human tumor cell lines = assay: US National Cancer Institute human tumor cell line screen; format: cell-based; conditions: 48 h; Figure 4

Row | SMILES | IC50 (Molt 4/C8 T-lymphocytes) | RP (relative potency), Molt 4/C8 cells (Molt 4/C8 T-lymphocytes) | RP (relative potency), CEM cells (CEM T-lymphocytes) | RP (relative potency), L1210 cells (L1210 cells) | IC50 (L1210 cells) | further results
1 | O=C1C(=Cc2ccccc2)CN(C(=O)C=CC(=O)N2CC(=Cc3ccccc3)C(=O)C(=Cc3ccccc3)C2)CC1=Cc1ccccc1 [1 f, 1,4-Bis-(3,5-dibenzylidene-4-oxo-piperidin-1-yl)but-2-ene-1,4-dione] | 4400 ± 2950 nM | 1.8 | 0.2 | 0.3 | 28900 ± 2000 nM | –
2 | O=C1C(=Cc2ccccc2)CN(C(=O)C(=O)N2CC(=Cc3ccccc3)C(=O)C(=Cc3ccccc3)C2)CC1=Cc1ccccc1 [Compound 1a, 1,2-Bis(3,5-dibenzylidene-4-oxo-piperidin-1-yl)ethane-1,2-dione] | 460 ± 110 nM | 18 | 2.5 | 1.8 | 4460 ± 230 nM | SI (selectivity index), CEM (CEM): 376; SI (selectivity index), EL-4 (EL-4; CC50 toward NIH-3T3 fibroblasts / CC50 toward EL-4): 412; CC50 (EL-4; Mus musculus, EL4, 22 h, read-out: CC50, EL-4): 31 nM; SI (selectivity index), JURKAT (JURKAT; CC50 toward NIH-3T3 fibroblasts / CC50 toward JURKAT): 441; CC50 (JURKAT; Homo sapiens, Jurkat, 22 h, read-out: CC50, JURKAT): 29 nM; SI (selectivity index), Nalm6 (Nalm6; CC50 toward NIH-3T3 fibroblasts / CC50 toward Nalm6): 581; CC50 (Nalm6; Homo sapiens, NALM-6, 22 h, read-out: CC50, Nalm6): 22 nM; SI (selectivity index), Sup-T1 (Sup-T1; CC50 toward NIH-3T3 fibroblasts / CC50 toward Sup-T1): 33; CC50 (Sup-T1; Homo sapiens, SUP-T1, 22 h, read-out: CC50, Sup-T1): 384 nM; CC50 at 22 h [1]: 12800 nM; apoptotic cells [2]: doubling; IC50 towards human tumor cell lines, comparison (human tumor cell lines): generally displays lower IC50 values than 1 b
3 | O=C1C(=Cc2ccccc2)CN(C(=O)CC(=O)N2CC(=Cc3ccccc3)C(=O)C(=Cc3ccccc3)C2)CC1=Cc1ccccc1 [Compound 1b, 1,3-Bis-(3,5-dibenzylidene-4-oxo-piperidin-1yl)propane-1,3-dione] | 70 ± 10 nM | 115 | 9.3 | 6.5 | 1230 ± 380 nM | –
4 | O=C1C(=Cc2ccccc2)CN(C(=O)CCC(=O)N2CC(=Cc3ccccc3)C(=O)C(=Cc3ccccc3)C2)CC1=Cc1ccccc1 [Compound 1c, 1,4-Bis-(3,5-dibenzylidene-4-oxo-piperidin-1-yl)butane-1,4-dione] | 570 ± 160 nM | 14 | 1.5 | 0.6 | 14000 ± 1200 nM | –
5 | O=C1C(=Cc2ccccc2)CN(C(=O)CCCC(=O)N2CC(=Cc3ccccc3)C(=O)C(=Cc3ccccc3)C2)CC1=Cc1ccccc1 [Compound 1d, 1,5-Bis-(3,5-dibenzylidene-4-oxo-piperidin-1-yl)pentane-1,5-dione] | 1610 ± 50 nM | 5.0 | 0.9 | 0.7 | 11500 ± 300 nM | –
6 | O=C1C(=Cc2ccccc2)CN(C(=O)CCCCCCC(=O)N2CC(=Cc3ccccc3)C(=O)C(=Cc3ccccc3)C2)CC1=Cc1ccccc1 [Compound 1e, 1,8-Bis-(3,5-dibenzylidene-4-oxo-piperidin-1-yl)octane-1,8-dione] | 1530 ± 540 nM | 5.3 | 0.8 | 0.5 | 15300 ± 4200 nM | –
7 | O=C1C(=Cc2ccccc2)CN(C(=O)C#CC(=O)N2CC(=Cc3ccccc3)C(=O)C(=Cc3ccccc3)C2)CC1=Cc1ccccc1 [Compound 1g, 1,4-Bis-(3,5-dibezylidene-4-oxo-piperidin-1-yl)-but-2-yne-1,4-dione] | – | 5.4 | 0.6 | 0.8 | – | –
8 | O=C1C(=Cc2ccccc2)CN(C(=O)C=CC=CC(=O)N2CC(=Cc3ccccc3)C(=O)C(=Cc3ccccc3)C2)CC1=Cc1ccccc1 [Compound 1h, 1,6-Bis-(3,5-dibenzylidene-4-oxo-piperidin-1-yl)-hexa-2,4-diene-1,6-dione] | 25100 ± 15800 nM | 0.3 | 0.1 | 0.1 | 79000 ± 10200 nM | –
9 | O=C1C(=Cc2ccccc2)CN(C(=O)c2ccccc2C(=O)N2CC(=Cc3ccccc3)C(=O)C(=Cc3ccccc3)C2)CC1=Cc1ccccc1 [Compound 1i, 1,2-Bis-[(3,5-dibenzylidene-4-oxo-piperidin-1-yl)-1-carbonyl]benzene] | – | 9.5 | 1.3 | 1.9 | – | –
10 | O=C1C(=Cc2ccccc2)CN(C(=O)c2cccc(C(=O)N3CC(=Cc4ccccc4)C(=O)C(=Cc4ccccc4)C3)c2)CC1=Cc1ccccc1 [Compound 1j, 1,3-Bis-[(3,5-dibenzylidene-4-oxo-piperidin-1-yl)-1-carbonyl]benzene] | – | 0.7 | 0.1 | 0.1 | – | –
11 | N[C@@H](Cc1ccc(N(CCCl)CCCl)cc1)C(=O)O [Melphalan, reference compound] | 3240 ± 790 nM | – | – | – | – | –
